# In article PMC2841041 (Developmental cell, 2010):
# Peptide text beside a SMILES is read from it. * marks the point of attachment. Cbz = O=C(OCc1ccccc1)*; CH2F = FC*
# T1: recombinant μ4 C-terminal domain (Homo sapiens, UniProt O00189, C235S/C431S)
# T1 sequence (O00189 160-453 C235S/C431S): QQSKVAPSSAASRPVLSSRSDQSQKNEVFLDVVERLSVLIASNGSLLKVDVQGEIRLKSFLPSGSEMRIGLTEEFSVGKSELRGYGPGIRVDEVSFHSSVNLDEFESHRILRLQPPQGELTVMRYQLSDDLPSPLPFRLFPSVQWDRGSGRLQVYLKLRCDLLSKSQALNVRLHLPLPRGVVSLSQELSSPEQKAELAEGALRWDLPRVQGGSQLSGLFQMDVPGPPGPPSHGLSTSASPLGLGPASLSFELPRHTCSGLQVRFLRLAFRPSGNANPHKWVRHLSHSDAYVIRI
# T2: recombinant μ4 C-terminal domain (160–453; C235S, C431S) (human, UniProt O00189 160-453, C235S | C431S)
# T2 sequence (looked up): T1 sequence (O00189 160-453 C235S/C431S)
# Experiments:
# [1] = target: T1, recombinant μ4 C-terminal domain; test: Isothermal titration calorimetry; format: binding; conditions: purified components, synthetic peptide
# μ1, μ2 and μ3 subunits = test: Y2H of APP signal with other AP μ subunits; format: binding
# [2] = test system: HeLa cells expressing APP-CFP; test: Immunoblot of APP-CFP fragments; format: cell-based; conditions: for C31 fragment levels/formation: DAPT-treated cells
# Summary of the method: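 HeLa cells transfected (Lipofectamine 2000, 1 h, 37°C, no FBS) with C-terminally CFP-tagged APP (wild-type, D664A or F689A/F690A/E691A), or μ4-siRNA-depleted twice and then APP-CFP-transfected. Analysed 8–16 h post-transfection after 16 h ± 250 nM DAPT, 100 μM E-64 and/or 200 μM Z-VAD-FMK. Pellet/supernatant fractionation in some runs. SDS-PAGE, anti-GFP immunoblot. Fragment levels given as mean ± SD of three experiments.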
# [3] = test system: HeLa cells expressing CTFβ-GFP; test: Processing of CTFβ-GFP; format: cell-based; conditions: immunoblot, antibody to GFP; for CTFα and C31 from CTFβ-GFP: DAPT-treated cells
# Summary of the method: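 CTFβ-GFP (wild-type, D664A or F689A/F690A/E691A) expressed in HeLa cells, or in mock- or μ4-siRNA-depleted cells. Same handling: lipofection, 8–16 h, then 16 h ± 250 nM DAPT, 100 μM E-64 and/or 200 μM Z-VAD-FMK, anti-GFP immunoblot; mean ± SD, n=3. Aβ: 4 h [35S]Met-Cys labelling at 37°C, medium immunoprecipitated with 6E10, Tricine 10–20% gels, fluorography; mean ± SD, n=4.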
# μ4 subunit of AP-4 = test: Yeast two-hybrid; format: binding, human; conditions: His-deficient plates, 30°C
# mutant μ4 = test: Yeast two-hybrid; format: binding, human
# Summary of the method: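 Yeast co-transformed with Gal4ad fused to wild-type or point-mutant human μ4 (mutations introduced by site-directed mutagenesis) and Gal4bd fused to the APP tail (human APP695 template). Cells spotted on His-deficient and His-containing plates and incubated at 30°C; growth on −His scored as interaction. Controls: Gal4bd-mouse p53 with Gal4ad-SV40 large T antigen.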
# [4] = test system: ε, β4 and σ4 subunits of AP-4; test: Y2H of APP tail with other AP-4 subunits; format: binding
# HeLa cells = test: Pulse-chase / immunoblot analysis of APP processing and CTF levels; format: cell-based; conditions: 250 nM DAPT; decrease elicited by FFE mutation or μ4 depletion
# [5] = test system: APP distribution in HeLa cells; test: Immunofluorescence microscopy, intracellular distribution of APP; format: cell-based
# [6] = target: T2, recombinant μ4 C-terminal domain …; test: ITC
molecule,measurement,setting,value
ENPTAKAAEQ,binding site number / binding by ITC,[1],"but not a substituted ENPTAKAAEQ variant, bound"
YKFFE,"Y2H interaction with μ1, μ2, μ3","μ1, μ2 and μ3 subunits",does not bind to these μ subunits
COC(=O)C[C@H](NC(=O)[C@H](C)NC(=O)[C@@H](NC(=O)OCc1ccccc1)C(C)C)C(=O)CF [Z-VAD-FMK] (Cbz-Val-Ala-Asp(OMe)-CH2F),C31 fragment levels/formation,"[2]; immunoblot, antibody to GFP",prevented
same,CTFα and C31 from CTFβ-GFP,[3],absence
APP tail: cytosolic tail of APP fused to Gal4bd,Y2H interaction with μ4,μ4 subunit of AP-4,interacted exclusively with the μ4 subunit of AP-4
same,Y2H binding to μ4 S257A/H256A/F255A,mutant μ4; Ser-257 to Ala together with His-256 and Phe-255 to Ala,completely abolished binding
same,Y2H binding to μ4 F255A/R283D,mutant μ4; double mutation of Phe-255 and Arg-283,completely abrogated
same,Y2H binding to μ4 S257A,mutant μ4; mutation of Ser-257 to Ala,no detectable effect
same,"Y2H binding to μ4 H256A, E265A or R283A","mutant μ4; single mutation of His-256, Glu-265, Arg-283 to Ala",little or no effect on the interaction
same,Y2H binding to μ4 F255A or R283D,"mutant μ4; single mutation of Phe-255 to Ala, or Arg-283 to Asp",drastically reduced
same,Y2H binding to μ4 H256A/E265A/R283A,mutant μ4; triple mutation,greatly decreased the interaction
same,"Y2H interaction with ε, β4 and σ4",[4],did not bind to the APP tail
C[C@H](NC(=O)Cc1cc(F)cc(F)c1)C(=O)N[C@H](C(=O)OC(C)(C)C)c1ccccc1 [DAPT],C31 fragment levels/formation,"[2]; immunoblot, antibody to GFP","increased the levels of a smaller, soluble fragment"
same,difference in AICDγ-CFP levels / CTF accumulation with DAPT,"[2]; FFE mutation or μ4 depletion, incubation with DAPT","abolished by incubation with DAPT, resulting in the accumulation of equal amounts of CTFs under all conditions"
same,AICDγ-CFP formation/levels,"[2]; immunoblot, antibody to GFP",precluded AICDγ-CFP formation
same,CTFα-CFP levels,"[2]; immunoblot, antibody to GFP, DAPT 250 nM",increased CTFα-CFP levels
same,AICDγ formation/levels from CTFβ-GFP,[3],prevented AICDγ formation
same,CTFα and C31 from CTFβ-GFP,[3],resulted in the appearance of CTFα and C31
same,effect of DAPT on the decrease in steady-state CTFα levels,HeLa cells,abrogated the decrease in steady-state CTFα levels
"C[C@@H]1C[C@@H]([C@H](O)CC2CC(=O)NC(=O)C2)C(=O)[C@@H](C)C1 [cycloheximide, reference compound]",effect on APP-WT staining,"[5]; inhibition of protein synthesis, mock- and μ4-depleted cells",rapid disappearance of APP-WT staining in both mock- and μ4-depleted cells
APP-WT: wild-type APP expressed in HeLa cells,localization of APP to endosomes,"[5]; HeLa cells, normal conditions, n=11",74 ± 8%
YKYLE,Y2H interaction with μ4,μ4 subunit of AP-4,indeed bind to μ4
YRFLE,Y2H interaction with μ4,μ4 subunit of AP-4,indeed bind to μ4
ENPTYKFFEQ [synthetic ENPTYKFFEQ peptide derived from the APP tail],stoichiometry N,[6],1
